Activity calls are given as the source filed them. No cut-off for these calls is given here.
Experiments:
[1] = molecular target: T1, High affinity 3',5'-cyclic-AMP phosphodiesterase 7A (Homo sapiens, UniProt Q13946); assay: Inhibition of PDE7A assessed as hydrolysis of [3H]cAMP at 10 uM after 20 mins by scintillation proximity assay
How it was run: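 PDE7A1 enzyme (0.02 units) incubated with 5 nCi [³H]cAMP plus inhibitor in kit assay buffer, 20 min at 30 °C. Scintillation binding beads (1 mg) then added to capture [³H]AMP, shaken 1 h at room temperature, settled 30 min, radioactivity counted.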

Astrocyte [2] = assay: Antiinflammatory activity against P2 rat astrocytes assessed as inhibition of LPS-induced nitrite production at 30 uM administered 1 hr before LPS challenge measured after 24 hrs by Griess reaction; format: functional, cell-based
How it was run: (§1)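 Astrocytes from neonatal (P2) rat cortex, grown in HAMS/DMEM (1:1) with 10% FBS, shaken to remove microglia and oligodendrocytes, then expanded. Cells were pretreated with compound for 1 h, then stimulated with LPS for 24 h. Nitrite in the medium was measured by Griess reaction. Means ± SD of three independent experiments.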

[3] = Permeability of the compound after 2.5 hrs by PAMPA-BBB assay
Cerebral cortex neuron = assay: Antiinflammatory activity against E18 rat primary cortical neurons assessed as inhibition of […] at 30 uM […] measured after 24 hrs by Griess reaction; format: functional, cell-based
How it was run: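 Rat E18 cortical neurons, plated on poly-lysine/gelatin and kept in Neurobasal with B-27, used at 7 days in culture. They were exposed for 24 h, with or without inhibitor, to cell-free supernatant from LPS-stimulated primary microglia. Nitrite in the medium was measured by Griess reaction. Means ± SD of three independent experiments.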

Microglia [4] = assay: Antiinflammatory activity against rat microglial assessed as inhibition of LPS-induced nitrite production at 30 uM administered 1 hr before LPS challenge measured after 24 hrs by Griess reaction; format: functional
How it was run: (§2)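 Rat microglia shaken off 15-day mixed glial cultures and kept in HAMS/DMEM (1:1) with 10% FBS plus 10 ng/ml GM-CSF; purity >98% by OX42 staining. Cells were pretreated with compound for 1 h, then given LPS for 24 h. Nitrite in the medium was measured by Griess reaction. Means ± SD of three independent experiments.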

Microglia [5] = assay: Antiinflammatory activity against rat microglial assessed as inhibition of LPS-induced nitrite production at 1 uM administered 1 hr before LPS challenge measured after 24 hrs by Griess reaction; format: functional; how it was run: as §2
Astrocyte [6] = assay: Antiinflammatory activity against P2 rat astrocytes assessed as inhibition of LPS-induced nitrite production at 10 uM administered 1 hr before LPS challenge measured after 24 hrs by Griess reaction; format: functional, cell-based; how it was run: as §1
[7] = molecular target: T1, High affinity 3',5'-cyclic-AMP phosphodiesterase 7A; assay: Inhibition of PDE7A assessed as hydrolysis of [3H]cAMP after 20 mins by scintillation proximity assay
How it was run: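 Purified PDE7A1 (0.02 units) was incubated with 5 nCi [3H]cAMP and inhibitor in kit assay buffer for 20 min at 30 °C. Scintillation beads binding [3H]AMP were added, shaken 1 h at room temperature and left to settle 30 min, then radioactivity was counted. IC50 came from a sigmoidal dose-response fit of radioactivity vs log concentration.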

Microglia [8] = assay: Antiinflammatory activity against rat microglial assessed as inhibition of LPS-induced nitrite production at 10 uM administered 1 hr before LPS challenge measured after 24 hrs by Griess reaction; format: functional; how it was run: as §2
Mus musculus = assay: Neuroprotective effect against middle cerebral artery occlusion-induced focal cerebral ischemia in Swiss mouse stroke model assessed as reduction in infarct volume at 5 mg/kg after 15 mins (reference value: 15.4 +/- 1.1 %); format: functional; parameters: scale not given: the % may be the effect or the level left

T1 sequence (Q13946 whole entry): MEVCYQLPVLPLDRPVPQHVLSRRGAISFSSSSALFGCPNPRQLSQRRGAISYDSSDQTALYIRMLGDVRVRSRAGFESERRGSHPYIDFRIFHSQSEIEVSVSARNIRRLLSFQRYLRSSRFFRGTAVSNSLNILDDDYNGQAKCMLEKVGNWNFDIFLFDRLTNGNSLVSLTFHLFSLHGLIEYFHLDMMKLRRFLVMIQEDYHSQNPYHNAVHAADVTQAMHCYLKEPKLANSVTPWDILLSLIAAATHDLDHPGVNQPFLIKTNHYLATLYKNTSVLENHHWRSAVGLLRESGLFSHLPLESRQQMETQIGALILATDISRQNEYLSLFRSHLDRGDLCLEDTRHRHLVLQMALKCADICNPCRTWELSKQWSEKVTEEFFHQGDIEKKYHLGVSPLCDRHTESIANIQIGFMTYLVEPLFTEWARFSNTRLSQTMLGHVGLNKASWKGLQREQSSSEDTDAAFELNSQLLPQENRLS

O=c1c2ccccc2[nH]c(=S)n1CCN1CCOCC1
inhibition [1]: 13.2%

Cc1cccc2c(=O)n(-c3ccccc3Br)c(=S)[nH]c12
Activity (Astrocyte [2]): Active
Papp at 2.5 h [3]: 23.9 ×10⁻⁶ cm/s
Activity (Cerebral cortex neuron): Active
Activity (Microglia [4]): Active

Cn1c(=O)c2c(ncn2C)n(C)c1=O [CAFFEINE]
Papp at 2.5 h [3]: 1.7 ×10⁻⁶ cm/s

O=c1c2ccncc2[nH]c(=S)n1-c1ccccc1
inhibition [1]: 9.3%

O=c1[nH]c2ccccc2c(=O)n1-c1ccc(Br)cc1F
inhibition [1]: 2.5%

COc1ccc(CCn2c(=O)[nH]c3ccc(Br)cc3c2=O)cc1
inhibition [1]: -8.3%

O=c1c2ccccc2[nH]c(=S)n1-c1cccnc1
inhibition [1]: 10%

O=c1c2cccc(Cl)c2[nH]c(=S)n1-c1c(F)cccc1F
Activity (Microglia [5]): Active
Activity (Astrocyte [6]): Active
inhibition [1]: 74.9%
IC50 [7]: 6.1 µM

COc1cc2[nH]c(=S)n(CCN3CCOCC3)c(=O)c2cc1OC
inhibition [1]: 17.9%

O=c1c2cccnc2[nH]c(=S)n1-c1ccccc1
inhibition [1]: -3.1%

COc1ccc(Cn2c(=O)[nH]c3ccccc3c2=O)cc1
inhibition [1]: 9.3%

O=c1c2ccccc2[nH]c(=S)n1CCN1CCCCC1
inhibition [1]: 21.2%

O=c1c2ccccc2[nH]c(=S)n1-c1ccccc1
Activity (Astrocyte [2]): Active
Activity (Cerebral cortex neuron): Active
Activity (Microglia [4]): Active

CCn1cc(C(=O)O)c(=O)c2cc(F)c(N3CCNCC3)nc21 [ENOXACIN]
Papp at 2.5 h [3]: 1.2 ×10⁻⁶ cm/s

CNCCCN1c2ccccc2CCc2ccccc21 [DESIPRAMINE]
Papp at 2.5 h [3]: 15.7 ×10⁻⁶ cm/s

O=c1c2cccc(Cl)c2[nH]c(=S)n1-c1ccccc1Br
Activity (Microglia [8]): Active
Activity (Astrocyte [6]): Active
inhibition [1]: 63.4%
IC50 [7]: 1.8 µM

COc1ccc(CCn2c(=O)[nH]c3ccccc3c2=O)cc1
inhibition [1]: -7.2%

COc1cc2[nH]c(=S)n(CCN3CCCCC3)c(=O)c2cc1OC
inhibition [1]: 12.7%

COc1ccc(CCn2c(=O)[nH]c3cnccc3c2=O)cc1
inhibition [1]: 22.1%

COc1ccc(Cn2c(=O)[nH]c3ncccc3c2=O)cc1
inhibition [1]: 8%

S=c1[nH]c2ccccc2c(=S)n1-c1ccccc1
Activity (Mus musculus): 10.8%
Activity (Astrocyte [2]): Active
Papp at 2.5 h [3]: 23.8 ×10⁻⁶ cm/s
Activity (Cerebral cortex neuron): Active
Activity (Microglia [4]): Active

O=c1c2cccnc2[nH]c(=S)n1-c1cccc(Br)c1
inhibition [1]: 12.8%

Cc1cc(Br)c2[nH]c(=S)n(-c3ccccc3)c(=O)c2c1
inhibition [1]: 4%

CN(C)CCCN1c2ccccc2Sc2ccccc21 [PROMAZINE]
Papp at 2.5 h [3]: 7.7 ×10⁻⁶ cm/s

COc1cc2[nH]c(=S)n(-c3ccccc3)c(=O)c2cc1OC
inhibition [1]: 13.2%

O=c1c2ccncc2[nH]c(=S)n1-c1cccnc1
inhibition [1]: 2.7%

COc1cc2[nH]c(=S)n(-c3cccnc3)c(=O)c2cc1OC
inhibition [1]: 19%

Reference: ChEMBL document CHEMBL1926561, “Neuroprotective efficacy of quinazoline type phosphodiesterase 7 inhibitors in cellular cultures and experimental stroke model” (Eur J Med Chem, 2012)
